Laboratory results taken from ChEMBL document CHEMBL1122773 (1984).
≈ marks a conversion by molar mass, not a printed value.

Tests used:
[1] = tested on: Staphylococcus aureus; experiment: In vitro antibacterial activity against the aerobic Staphylococcus aureus (Strain UC no.6694); assay type: functional
How it was run: (§1)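 Broth microdilution in brain/heart infusion broth with twofold drug dilutions. Inoculum was a standardized suspension giving 10⁵ viable cells/mL final. Plates were incubated 20 h at 37 °C. MIC (mcg/mL) = lowest concentration with no visible growth.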

[2] = tested on: Mus musculus; experiment: Bioactivity in blood, in Bacteroides fragilis infected mice following subcutaneous dose of 200 mg/kg after 15 mins of bleeding; assay type: functional
How it was run: (§2)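 On day 7 post-infection, groups of five mice were given a single 200 mg/kg subcutaneous dose and killed at set times. Blood was taken by cardiac puncture and abscesses were excised. Activity was measured by standard microbiological assay.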

[3] = In vitro antibacterial activity against the aerobic […] I(Strain UC no.41); assay type: functional; how it was run: as §1
[4] = tested on: Mus musculus; experiment: Bioactivity in abscess, in Bacteroides fragilis infected mice following subcutaneous dose of 200 mg/kg after 60 mins of bleeding; assay type: functional; how it was run: as §2
[5] = tested on: Mus musculus; experiment: Bioactivity in blood, in Bacteroides fragilis infected mice following subcutaneous dose of 200 mg/kg after 90 mins of bleeding; assay type: functional; how it was run: as §2
[6] = tested on: Mus musculus; experiment: Bioactivity in abscess, in Bacteroides fragilis infected mice following subcutaneous dose of 200 mg/kg after 120 mins of bleeding; assay type: functional; how it was run: as §2
[7] = tested on: Klebsiella pneumoniae; experiment: In vitro antibacterial activity against the aerobic Klebsiella pneumoniae (Strain UC no.58); assay type: functional; how it was run: as §1
[8] = tested on: Mus musculus; experiment: Bioactivity in abscess, in Bacteroides fragilis infected mice following subcutaneous dose of 200 mg/kg after 30 mins of bleeding; assay type: functional; how it was run: as §2
[9] = tested on: Clostridium tetani; experiment: In vitro antibacterial activity against the anaerobic Clostridium tetani(Strain UC no.6521); assay type: functional
How it was run: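 Agar dilution under anaerobic conditions. Serial twofold drug dilutions in Schaedler broth were mixed with molten Wilkins-Chalgren agar. Plates were prereduced 3 h (85% N2, 10% H2, 5% CO2). Strains were grown 48 h on Schaedler agar, suspended to 0.5 McFarland, and 0.001 mL spotted by replicator. Incubation was anaerobic, 37 °C, 48 h.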

[10] = tested on: Staphylococcus aureus; experiment: In vitro antibacterial activity for minimum inhibition concentration (MIC) required to inhibit growth of Staphylococcus aureus; assay type: functional
How it was run: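 Broth microdilution in brain/heart infusion broth, inoculated with a standardized suspension to a final 10^5 viable cells/mL. Incubation 20 h at 37 °C. MIC read as the lowest concentration preventing visible growth.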

[11] = tested on: Mus musculus; experiment: Bioactivity in blood, in Bacteroides fragilis infected mice following subcutaneous dose of 200 mg/kg after 45 mins of bleeding; assay type: functional; how it was run: as §2
[12] = tested on: Staphylococcus aureus; experiment: In vitro antibacterial activity against the aerobic Staphylococcus aureus (Strain UC no.6692); assay type: functional; how it was run: as §1
[13] = tested on: Mus musculus; experiment: Bioactivity in abscess, in Bacteroides fragilis infected mice following subcutaneous dose of 200 mg/kg after 90 mins of bleeding; assay type: functional; how it was run: as §2
[14] = tested on: Mus musculus; experiment: Bioactivity in abscess, in Bacteroides fragilis infected mice following subcutaneous dose of 200 mg/kg after 15 mins of bleeding; assay type: functional; how it was run: as §2
[15] = tested on: Escherichia coli; experiment: In vitro antibacterial activity against the aerobic Escherichia coli (Strain UC no.45); assay type: functional; how it was run: as §1
[16] = tested on: Mus musculus; experiment: Bioactivity in blood, in Bacteroides fragilis infected mice following subcutaneous dose of 200 mg/kg after 30 mins of bleeding; assay type: functional; how it was run: as §2
[17] = tested on: Staphylococcus aureus; experiment: In vitro antibacterial activity against the aerobic Staphylococcus aureus (Strain UC no.570); assay type: functional; how it was run: as §1
[18] = In vitro antibacterial activity against the aerobic […] III(Strain UC no.3213); assay type: functional; how it was run: as §1
[19] = tested on: Mus musculus; experiment: Bioactivity in abscess, in Bacteroides fragilis infected mice following subcutaneous dose of 200 mg/kg after 150 mins of bleeding; assay type: functional; how it was run: as §2
[20] = tested on: Mus musculus; experiment: Bioactivity in blood, in Bacteroides fragilis infected mice following subcutaneous dose of 200 mg/kg after 150 mins of bleeding; assay type: functional; how it was run: as §2
[21] = tested on: Cutibacterium acnes; experiment: In vitro antibacterial activity against the anaerobic Propionibacterium acnes(Strain UC no.6575); assay type: functional
How it was run: (§3)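 Agar dilution with serial twofold drug dilutions in Schaedler broth mixed into molten Wilkens-Chalgren agar. Plates prereduced 3 h under 85% N2/10% H2/5% CO2. Strains grown 48 h on Schaedler agar, suspended to 0.5 McFarland, and 0.001 mL spotted by replicator. All steps done anaerobically. Incubation 48 h at 37 °C. MIC is the least drug inhibiting growth; a faint film or fewer than three colonies scored negative.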

[22] = tested on: Staphylococcus aureus; experiment: In vitro antibacterial activity against the aerobic Staphylococcus aureus (Strain UC no.6696); assay type: functional; how it was run: as §1
[23] = In vitro antibacterial activity against the aerobic […] (Strain UC no.153); assay type: functional; how it was run: as §1
[24] = tested on: Pseudomonas aeruginosa; experiment: In vitro antibacterial activity against the aerobic Pseudomonas aeruginosa (Strain UC no.95); assay type: functional; how it was run: as §1
[25] = tested on: Staphylococcus aureus; experiment: In vitro antibacterial activity against the aerobic Staphylococcus aureus (Strain UC no.6689); assay type: functional; how it was run: as §1
[26] = tested on: Clostridium cadaveris; experiment: In vitro antibacterial activity against the anaerobic Clostridium cadaveris (Strain UC no.6510); assay type: functional; how it was run: as §3
[27] = tested on: Mus musculus; experiment: Bioactivity in blood, in Bacteroides fragilis infected mice following subcutaneous dose of 200 mg/kg after 360 mins of bleeding; assay type: functional; how it was run: as §2
[28] = tested on: Staphylococcus aureus; experiment: In vitro antibacterial activity against the aerobic Staphylococcus aureus (Strain UC no.571); assay type: functional; how it was run: as §1
[29] = In vitro antibacterial activity against the aerobic Salmonella schottmuelleri (Strain UC no.126); assay type: functional; how it was run: as §1
[30] = tested on: Mus musculus; experiment: Bioactivity in blood, in Bacteroides fragilis infected mice following subcutaneous dose of 200 mg/kg after 120 mins of bleeding; assay type: functional; how it was run: as §2
[31] = In vitro antibacterial activity against the aerobic […] (Strain UC no.871); assay type: functional; how it was run: as §1
[32] = tested on: Staphylococcus aureus; experiment: In vitro antibacterial activity against the aerobic Staphylococcus aureus (Strain UC no.6695); assay type: functional; how it was run: as §1
[33] = tested on: Mus musculus; experiment: Bioactivity in abscess, in Bacteroides fragilis infected mice following subcutaneous dose of 200 mg/kg after 45 mins of bleeding; assay type: functional; how it was run: as §2
[34] = tested on: Staphylococcus aureus; experiment: In vitro antibacterial activity against the aerobic Staphylococcus aureus (Strain UC no.6688); assay type: functional; how it was run: as §1
[35] = tested on: Staphylococcus aureus; experiment: In vitro antibacterial activity against the aerobic Staphylococcus aureus (Strain UC no.6675); assay type: functional; how it was run: as §1
[36] = tested on: Streptococcus pyogenes; experiment: In vitro antibacterial activity against the aerobic Streptococcus pyogenes (Strain UC no.152)
[37] = tested on: Staphylococcus aureus; experiment: In vitro antibacterial activity against the aerobic Staphylococcus aureus (Strain UC no.76); assay type: functional; how it was run: as §1
[38] = tested on: Mus musculus; experiment: Bioactivity in abscess, in Bacteroides fragilis infected mice following subcutaneous dose of 200 mg/kg after 360 mins of bleeding; assay type: functional; how it was run: as §2
[39] = tested on: Staphylococcus aureus; experiment: In vitro antibacterial activity against the aerobic Staphylococcus aureus (Strain UC no.6686); assay type: functional; how it was run: as §1
[40] = tested on: Staphylococcus aureus; experiment: In vitro antibacterial activity against the aerobic Staphylococcus aureus (Strain UC no.6691); assay type: functional; how it was run: as §1
[41] = tested on: Proteus vulgaris; experiment: In vitro antibacterial activity against the aerobic Proteus vulgaris (Strain UC no.93); assay type: functional; how it was run: as §1
[42] = tested on: Staphylococcus aureus; experiment: In vitro antibacterial activity against the aerobic Staphylococcus aureus (Strain UC no.6693); assay type: functional; how it was run: as §1
[43] = tested on: Mus musculus; experiment: Bioactivity in blood, in Bacteroides fragilis infected mice following subcutaneous dose of 200 mg/kg after 60 mins of bleeding; assay type: functional; how it was run: as §2
[44] = tested on: Staphylococcus aureus; experiment: In vitro antibacterial activity against the aerobic Staphylococcus aureus (Strain UC no.746); assay type: functional; how it was run: as §1
[45] = tested on: Peptoniphilus asaccharolyticus; experiment: In vitro antibacterial activity against the anaerobic Peptoccus aerogenes (Strain UC no.6319); assay type: functional; how it was run: as §3

## CC[C@@H]1CCN[C@H](C(=O)N[C@@H]([C@H]2O[C@H](SC)[C@H](O)[C@@H](O)[C@H]2O)[C@H](C)Cl)C1 [PIRLIMYCIN]
[1]
  MIC: > 25 µg/mL
[2]
  B: 39 ug (g of abscess)-1
[3]
  MIC: < 0.012 µg/mL
[4]
  A: 31 ug (g of abscess)-1
[5]
  B: 14 ug (g of abscess)-1
[6]
  A: 22 ug (g of abscess)-1
[7]
  MIC: > 25 µg/mL
[8]
  A: 48 ug (g of abscess)-1
[9]
  MIC: < 0.03 µg/mL
[10]
  MIC: 0.1 µg/mL (≈ 0.243 µM)
[11]
  B: 25 ug (g of abscess)-1
[12]
  MIC: > 25 µg/mL
[13]
  A: 31 ug (g of abscess)-1
[14]
  A: 58 ug (g of abscess)-1
[15]
  MIC: > 25 µg/mL
[16]
  B: 43 ug (g of abscess)-1
[17]
  MIC: 0.39 µg/mL (≈ 0.949 µM)
[18]
  MIC: < 0.012 µg/mL
[19]
  A: 19 ug (g of abscess)-1
[20]
  B: 8 ug (g of abscess)-1
[21]
  MIC: 0.06 µg/mL (≈ 0.146 µM)
[22]
  MIC: 0.39 µg/mL (≈ 0.949 µM)
[23]
  MIC: 0.05 µg/mL (≈ 0.122 µM)
[24]
  MIC: > 25 µg/mL
[25]
  MIC: 0.78 µg/mL (≈ 1.9 µM)
[26]
  MIC: 0.06 µg/mL (≈ 0.146 µM)
[27]
  B: 4 ug (g of abscess)-1
[28]
  MIC: 0.78 µg/mL (≈ 1.9 µM)
[29]
  MIC: > 25 µg/mL
[30]
  B: 10 ug (g of abscess)-1
[31]
  MIC: < 0.012 µg/mL
[32]
  MIC: 0.39 µg/mL (≈ 0.949 µM)
[33]
  A: 32 ug (g of abscess)-1
[34]
  MIC: > 25 µg/mL
[35]
  MIC: 0.39 µg/mL (≈ 0.949 µM)
[36]
  MIC: < 0.012 µg/mL
[37]
  MIC: 0.1 µg/mL (≈ 0.243 µM)
[38]
  A: 15 ug (g of abscess)-1
[39]
  MIC: 0.2 µg/mL (≈ 0.487 µM)
[40]
  MIC: 0.2 µg/mL (≈ 0.487 µM)
[41]
  MIC: > 25 µg/mL
[42]
  MIC: 0.78 µg/mL (≈ 1.9 µM)
[43]
  B: 20 ug (g of abscess)-1
[44]
  MIC: 0.05 µg/mL (≈ 0.122 µM)
[45]
  MIC: 0.06 µg/mL (≈ 0.146 µM)
